Here are results for three compounds from ChEMBL document CHEMBL1145471, “Small molecule regulators of autophagy identified by an image-based high-throughput screen” (Proc Natl Acad Sci U S A, 2007).

The source made the active and inactive calls. The calls are words filed in the database; no cut-off is given here.

For assay [1], the system named is H4. The assay can be described thus: Induction of light chain 3-GFP level in human H4 cells at 7.4 uM after 24 hrs by high throughput fluorescence microscopy relative to control. In kind it is functional. The essentials: (§1)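 H4 cells stably expressing LC3-GFP, kept in DMEM/10% FBS at 37°C, 5% CO2, were seeded in 96-well plates and exposed to compound for 24 h. Cells were then fixed in 4% paraformaldehyde and stained with 3 μg/ml DAPI. Automated fluorescence microscopy scored the number, size and intensity of LC3-GFP spots. Values are percent of DMSO wells, in triplicate, mean ± SD. Rapamycin served as positive control.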

Assay [2] deals with H4. The assay can be described thus: Increase in long-lived protein degradation in human H4 cells after 2 hrs relative to control. It is filed as functional. On the set-up: concentration or dose not given beside the values.
Assay [3] concerns H4. The assay can be described thus: Decrease in FYVE-RFP+ vesicle intensity per cell in human H4 cells after 4 hrs relative to control. In kind it is functional. Also on record: concentration or dose not given beside the values. A digest of the protocol:
(§2)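 H4 cells stably expressing FYVE-RFP (H4-FYVE), grown in DMEM with 10% FBS, penicillin/streptomycin and 2 mM L-glutamine at 37°C, 5% CO2, seeded in 96-well plates and exposed to compound. Fixed in 4% paraformaldehyde, nuclei stained with 3 μg/ml DAPI, FYVE-RFP+ vesicles quantified by high-throughput fluorescence microscopy against DMSO control. Triplicate wells, mean ± SD.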

Assay [4] relates to H4. The assay can be described thus: Increase in light chain 3-GFP+ autophagosome vesicle area per cell in human H4 cells at 7.4 uM after 24 hrs by high throughput fluorescence microscopy relative to control. In kind it is functional. A digest of the protocol: (§3)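 H4 cells stably expressing LC3-GFP, seeded in 96-well plates and exposed to compound for 24 h; fixed in 4% paraformaldehyde, nuclei stained with 3 μg/ml DAPI. Automated fluorescence microscopy scored number, size and intensity of LC3-GFP spots; values expressed relative to DMSO-treated wells, rapamycin positive control. Triplicate wells, mean ± SD; experiments repeated three times.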

Assay [5] concerns H4. The assay can be described thus: Increase in light chain 3-GFP+ autophagosome vesicle number per cell in human H4 cells at 7.4 uM after 24 hrs by high throughput fluorescence microscopy relative to control. In kind it is functional. The essentials:
as §1

The subject of assay [6] is H4. The assay can be described thus: Increase in long-lived protein degradation in human H4 cells after 4 hrs relative to control. In kind it is functional. Also on record: concentration or dose not given beside the values.
Assay [7] deals with H4. The assay can be described thus: Decrease in FYVE-RFP+ vesicle intensity per cell in human H4 cells after 8 hrs relative to control. Also on record: concentration or dose not given beside the values. In kind it is functional. The essentials: as §2
For assay [8], the system named is H4. The assay can be described thus: Increase in long-lived protein degradation in human H4 cells after 1 hr relative to control. On the set-up: concentration or dose not given beside the values. In kind it is functional.
The subject of assay [9] is H4. The assay can be described thus: Increase in light chain 3-GFP+ autophagosome vesicle intensity per cell in human H4 cells at 7.4 uM after 24 hrs by high throughput fluorescence microscopy relative to control. It is filed as functional. The essentials:
as §3

Assay [10] relates to H4. The assay can be described thus: Increase in long-lived protein degradation in human H4 cells after 24 hrs relative to control. Also on record: concentration or dose not given beside the values. In kind it is functional.
Assay [11] concerns H4. The assay can be described thus: Decrease in FYVE-RFP+ vesicle intensity per cell in human H4 cells after 2 hrs relative to control. On the set-up: concentration or dose not given beside the values. In kind it is functional. The essentials:
as §2

Assay [12] relates to H4. The assay can be described thus: Increase in light chain 3-GFP+ autophagosome vesicle area per cell in human H4 cells at 5.8 uM after 24 hrs by high throughput fluorescence microscopy relative to control. It is filed as functional. A digest of the protocol: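 H4 cells stably expressing LC3-GFP, seeded in 96-well plates and exposed to compound for 24 h; screening concentrations were 3–12 μM, with rapamycin 0.22 μM and bafilomycin A1 0.40 μM. Cells fixed in 4% paraformaldehyde and stained with 3 μg/ml DAPI. Number, size and intensity of LC3-GFP spots measured by high-throughput fluorescence microscopy and expressed as percent of DMSO-treated wells. Rapamycin was the positive control. Triplicate wells, mean ± SD; experiments repeated three times.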

Assay [13] has as its system H4. The assay can be described thus: Effect on FYVE-RFP+ vesicle intensity per cell in human H4 cells after 8 hrs relative to control. It is filed as functional. Also on record: concentration or dose not given beside the values. A digest of the protocol:
as §2

Assay [14] deals with H4. The assay can be described thus: Induction of light chain 3-GFP level in human H4 cells at 5.8 uM after 24 hrs by high throughput fluorescence microscopy relative to control. It is filed as functional. A digest of the protocol:
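H4 cells stably expressing LC3-GFP, grown in DMEM with 10% FBS, penicillin/streptomycin and 2 mM L-glutamine at 37°C, 5% CO2. Cells were seeded in 96-well plates and exposed to library compounds at 3–12 μM for 24 h, then fixed in 4% paraformaldehyde and stained with 3 μg/ml DAPI. LC3-GFP spot number, size and intensity were measured by high-throughput fluorescence microscopy and expressed relative to DMSO. Triplicates, mean ± SD.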

Assay [15] deals with H4. The assay can be described thus: Effect on FYVE-RFP+ vesicle intensity per cell in human H4 cells after 2 hrs relative to control. It is filed as functional. Also on record: concentration or dose not given beside the values. The essentials: as §2
Assay [16] concerns H4. The assay can be described thus: Effect on FYVE-RFP+ vesicle intensity per cell in human H4 cells after 4 hrs relative to control. In kind it is functional. On the set-up: concentration or dose not given beside the values. The essentials: as §2
The subject of assay [17] is H4. The assay can be described thus: Increase in light chain 3-GFP+ autophagosome vesicle number per cell in human H4 cells at 5.8 uM after 24 hrs by high throughput fluorescence microscopy relative to control. It is filed as functional. A digest of the protocol: (§4)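 H4 cells stably expressing LC3-GFP were grown in DMEM with 10% FBS and 2 mM L-glutamine at 37°C, 5% CO2. They were exposed to each compound for 24 h, with DMSO as negative and rapamycin as positive control. Cells were then fixed in 4% paraformaldehyde and stained with 3 μg/ml DAPI. High-throughput fluorescence imaging scored LC3-GFP spot number, size and intensity, expressed relative to DMSO. Mean ± SD of triplicates; experiments repeated three times.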

The subject of assay [18] is H4. The assay can be described thus: Increase in light chain 3-GFP+ autophagosome vesicle intensity per cell in human H4 cells at 5.8 uM after 24 hrs by high throughput fluorescence microscopy relative to control. In kind it is functional. A digest of the protocol: as §4
The test system of assay [19] is H4. The assay can be described thus: Reduction of poly(Q) level in human H4 cells expressing EGFP-Q79-HA after 24 hrs. In kind it is functional, cell-based. The essentials:
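H4 cells were transiently transfected with an EGFP-Q79-HA expression vector. The medium was replaced 6 h after transfection and compounds were added. Poly(Q) was detected with anti-HA antibody.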

In assay [20] the test system is H4. The assay can be described thus: Increase in ratio of light chain 3 subunit 2 to light chain 3 subunit 1 in human H4 cells at 5.3 uM after 4 hrs by Western blot. It is filed as functional, cell-based. A digest of the protocol: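 H4 cells were treated with each compound for 4 h, then lysed. Lysates were immunoblotted with anti-LC3 antibody, with actin as loading control. LC3II and LC3I bands were compared as an LC3II/LC3I ratio.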

In assay [21] the test system is H4. The assay can be described thus: Induction of light chain 3-GFP level in human H4 cells at 5.3 uM after 24 hrs by high throughput fluorescence microscopy relative to control. It is filed as functional. A digest of the protocol: as §1
Assay [22] relates to H4. The assay can be described thus: Increase in FYVE-RFP+ vesicle intensity per cell in human H4 cells after 4 hrs relative to control. It is filed as functional. Also on record: concentration or dose not given beside the values. A digest of the protocol: as §2
The subject of assay [23] is H4. The assay can be described thus: Increase in light chain 3-GFP+ autophagosome vesicle intensity per cell in human H4 cells at 5.3 uM after 24 hrs by high throughput fluorescence microscopy relative to control. In kind it is functional. A digest of the protocol: as §3
Assay [24] deals with Serine/threonine-protein kinase mTOR (Homo sapiens, UniProt P42345). The assay can be described thus: Effect on mTOR phosphorylation in human H4 cells at 5.3 uM after 4 hrs. It is filed as cell-based. A digest of the protocol:
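H4 cells exposed to compound for 4 h. Lysates analysed by Western blot with anti-phospho and anti-total mTOR antibodies, with actin as loading control. Rapamycin served as reference.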

In assay [25] the test system is H4. The assay can be described thus: Increase in FYVE-RFP+ vesicle intensity per cell in human H4 cells after 2 hrs relative to control. It is filed as functional. On the set-up: concentration or dose not given beside the values. A digest of the protocol:
as §2

Assay [26] has as its system H4. The assay can be described thus: Increase in light chain 3-GFP+ autophagosome vesicle number per cell in human H4 cells at 5.3 uM after 24 hrs by high throughput fluorescence microscopy relative to control. It is filed as functional. The essentials:
as §1

Assay [27] relates to H4. The assay can be described thus: Increase in light chain 3-GFP+ autophagosome vesicle area per cell in human H4 cells at 5.3 uM after 24 hrs by high throughput fluorescence microscopy relative to control. It is filed as functional. The essentials: as §3
In assay [28] the test system is H4. The assay can be described thus: Increase in FYVE-RFP+ vesicle intensity per cell in human H4 cells after 8 hrs relative to control. It is filed as functional. Also on record: concentration or dose not given beside the values. The essentials: as §2

In the case of `CC(=O)C1=C(O)[C@@H]2[C@H]3c4c[nH]c5cccc(c45)C[C@H]3C(C)(C)N2C1=O` [CYCLOPIAZONIC ACID], the Activity in assay [1] is listed as 112.62%; in [2] it was 97.66%; in assay [3] it was 30.54%; in assay [4] it was 178.53%; in [5], 162.66%; in assay [6], 96.45%. Further, the Activity is reported as 33.06% in assay [7]; 103.58% in assay [8]; 186.44% in assay [9]; 96.32% in [10]; 41.44% in [11].
Turning to `CCN(CC)CCCCCCCCOC(=O)c1cc(OC)c(OC)c(OC)c1`, the Activity came out at 201.59% in assay [12]; 78.64% in assay [13]; 124.85% in assay [2]; 145.22% in [14]; 89.59% in [15]; 74.72% in assay [16]. The Activity is 109.05% in assay [6]; 170.87% in assay [17]; 106.69% in [8]; 229.5% in assay [18]; 95.47% in [10].
`O=C1NCN(c2ccccc2)C12CCN(CCCC(c1ccc(F)cc1)c1ccc(F)cc1)CC2` [FLUSPIRILENE]: the Activity result was “Dose-dependent effect” in assay [19]; 143.3% in assay [21]; 142.15% in [22]; 143.17% in [2]; 1593.16% in assay [23]; 224.98% in assay [25]. Further, the Activity in assay [6] came out at 144.79%; in assay [26], 309.6%; in [8] it was 93.82%; in assay [27], 532.51%; in [28], 108.53%; in assay [10], 145.5%. For the same compound, in [20], the result was Active. Besides, the result in assay [24] was inactive.
